According to ChEMBL document CHEMBL3124806, “Imidazopyridine-fused [1,3]-diazepinones: synthesis and antiproliferative activity” (Eur J Med Chem, 2014):

How the values were obtained:
Ovis aries = species on record: Ovis aries; experiment: Inhibition of sheep brain tubulin polymerization at 100 uM after 40 mins by DAPI staining-based fluorescence assay
Outline: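 Microtubular protein was purified from sheep brain by two assembly/disassembly cycles (37 °C/0 °C) in MES buffer (100 mM MES pH 6.6, 1 mM EGTA, 0.5 mM MgCl₂). Compound in DMSO was added to 10 µM tubulin with 10 µM DAPI and incubated 40 min at RT. GTP (1 mM) was then added, and assembly was followed by DAPI fluorescence at 37 °C.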

MDA-MB-468 = experiment: Cytotoxicity against human MDA-MB-468 cells assessed as cell growth at 10 uM after 48 hrs by SRB assay relative to untreated control; format: functional; details: MDA-MB-468, 48 h, read-out: Activity
Outline: (§1)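 NCI-60 one-dose screen: each agent added at 10 µM, cultures incubated 48 h. Endpoint by sulforhodamine B protein-binding dye read spectrophotometrically; growth expressed as percent of untreated control cells.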

[1] = Cytotoxicity against human Hs578T cells assessed as cell growth at 10 uM after 48 hrs by SRB assay relative to untreated control; format: functional; details: Hs-578T, read-out: Activity
Outline: (§2)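 NCI-60 panel screen at a single concentration of 10 μM with 48 h incubation. Cell density measured by sulforhodamine B protein-binding dye and read spectrophotometrically. Growth expressed as percent of untreated control cells.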

MDA-MB-231 = experiment: Cytotoxicity against human MDA-MB-231 cells assessed as cell growth at 10 uM after 48 hrs by SRB assay relative to untreated control; format: functional; details: MDA-MB-231, 48 h, read-out: Activity; outline: as §1
DU-145 = experiment: Cytotoxicity against human DU145 cells assessed as cell growth at 10 uM after 48 hrs by SRB assay relative to untreated control; format: functional; details: DU-145, 48 h, read-out: Activity; outline: as §2
PC-3 = experiment: Cytotoxicity against human PC3 cells assessed as cell growth at 10 uM after 48 hrs by SRB assay relative to untreated control; format: functional; details: PC-3, 48 h, read-out: Activity; outline: as §1
SN12C = experiment: Cytotoxicity against human SN12C cells assessed as cell growth at 10 uM after 48 hrs by SRB assay relative to untreated control; format: functional; details: read-out: Activity
Outline: (§3)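 NCI-60 single-dose screen. Compounds were added to the cultures at 10 μM and incubated for 48 h. The end point was sulforhodamine B protein staining read spectrophotometrically. Growth is reported as percent of untreated control cells.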

RXF 393 = experiment: Cytotoxicity against human RXF393 cells assessed as cell growth at 10 uM after 48 hrs by SRB assay relative to untreated control; format: functional; details: RXF 393, 48 h, read-out: Activity; outline: as §1
A498 = experiment: Cytotoxicity against human A498 cells assessed as cell growth at 10 uM after 48 hrs by SRB assay relative to untreated control; format: functional; details: A498, 48 h, read-out: Activity; outline: as §2
[2] = Cytotoxicity against human NCI-ADR-RES cells assessed as cell growth at 10 uM after 48 hrs by SRB assay relative to untreated control; format: functional; details: read-out: Activity; outline: as §1
[3] = Cytotoxicity against human OVCAR5 cells assessed as cell growth at 10 uM after 48 hrs by SRB assay relative to untreated control; format: functional; details: OVCAR-5, 48 h, read-out: Activity; outline: as §1
[4] = Cytotoxicity against human OVCAR4 cells assessed as cell growth at 10 uM after 48 hrs by SRB assay relative to untreated control; format: functional; details: OVCAR-4, 48 h, read-out: Activity; outline: as §1
UACC-62 = experiment: Cytotoxicity against human UACC62 cells assessed as cell growth at 10 uM after 48 hrs by SRB assay relative to untreated control; format: functional; details: UACC-62, 48 h, read-out: Activity; outline: as §3
SK-MEL-5 = experiment: Cytotoxicity against human SK-MEL-5 cells assessed as cell growth at 10 uM after 48 hrs by SRB assay relative to untreated control; format: functional; details: SK-MEL-5, 48 h, read-out: Activity; outline: as §3
SK-MEL-28 = experiment: Cytotoxicity against human SK-MEL-28 cells assessed as cell growth at 10 uM after 48 hrs by SRB assay relative to untreated control; format: functional; details: SK-MEL-28, 48 h, read-out: Activity; outline: as §3
SK-MEL-2 = experiment: Cytotoxicity against human SK-MEL-2 cells assessed as cell growth at 10 uM after 48 hrs by SRB assay relative to untreated control; format: functional; details: SK-MEL-2, 48 h, read-out: Activity; outline: as §1
SNB-75 = experiment: Cytotoxicity against human SNB75 cells assessed as cell growth at 10 uM after 48 hrs by SRB assay relative to untreated control; format: functional; details: SNB-75, 48 h, read-out: Activity; outline: as §3
KM12 = experiment: Cytotoxicity against human KM12 cells assessed as cell growth at 10 uM after 48 hrs by SRB assay relative to untreated control; format: functional; details: KM12, 48 h, read-out: Activity; outline: as §2
HCT-116 = experiment: Cytotoxicity against human HCT116 cells assessed as cell growth at 10 uM after 48 hrs by SRB assay relative to untreated control; format: functional; details: HCT-116, 48 h, read-out: Activity; outline: as §2
HCC 2998 = experiment: Cytotoxicity against human HCC2998 cells assessed as cell growth at 10 uM after 48 hrs by SRB assay relative to untreated control; format: functional; details: HCC 2998, 48 h, read-out: Activity; outline: as §2
COLO 205 = experiment: Cytotoxicity against human COLO205 cells assessed as cell growth at 10 uM after 48 hrs by SRB assay relative to untreated control; format: functional; details: COLO 205, 48 h, read-out: Activity; outline: as §2
NCI-H522 = experiment: Cytotoxicity against human NCI-H522 cells assessed as cell growth at 10 uM after 48 hrs by SRB assay relative to untreated control; format: functional; details: NCI-H522, 48 h, read-out: Activity; outline: as §1
NCI-H460 = experiment: Cytotoxicity against human NCI-H460 cells assessed as cell growth at 10 uM after 48 hrs by SRB assay relative to untreated control; format: functional; details: NCI-H460, 48 h, read-out: Activity; outline: as §1
NCI-H23 = experiment: Cytotoxicity against human NCI-H23 cells assessed as cell growth at 10 uM after 48 hrs by SRB assay relative to untreated control; format: functional; details: NCI-H23, 48 h, read-out: Activity; outline: as §1
HOP-62 = experiment: Cytotoxicity against human HOP62 cells assessed as cell growth at 10 uM after 48 hrs by SRB assay relative to untreated control; format: functional; details: HOP-62, 48 h, read-out: Activity; outline: as §2
A549 = experiment: Cytotoxicity against human A549 cells assessed as cell growth at 10 uM after 48 hrs by SRB assay relative to untreated control; format: functional; details: A549, 48 h, read-out: Activity; outline: as §2
SR = experiment: Cytotoxicity against human SR cells assessed as cell growth at 10 uM after 48 hrs by SRB assay relative to untreated control; format: functional; details: read-out: Activity; outline: as §3
HL-60(TB) = experiment: Cytotoxicity against human HL-60(TB) cells assessed as cell growth at 10 uM after 48 hrs by SRB assay relative to untreated control; format: functional; details: HL-60, 48 h, read-out: Activity
Outline: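 NCI-60 human tumour cell line panel; a single 10 µM concentration was added to the cultures and incubated 48 h. Endpoint was sulforhodamine B protein-binding dye read spectrophotometrically, with growth reported as percent of untreated control cells.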

Row | SMILES | inhibition (Ovis aries) [%] | growth at 10 µM (MDA-MB-468) [%] | growth at 10 µM [1] [%] | growth at 10 µM (MDA-MB-231) [%] | growth at 10 µM (DU-145) [%] | growth at 10 µM (PC-3) [%] | growth at 10 µM (SN12C) [%] | growth at 10 µM (RXF 393) [%] | growth at 10 µM (A498) [%] | growth at 10 µM [2] [%] | growth at 10 µM [3] [%] | growth at 10 µM [4] [%] | growth at 10 µM (UACC-62) [%] | growth at 10 µM (SK-MEL-5) [%] | growth at 10 µM (SK-MEL-28) [%] | growth at 10 µM (SK-MEL-2) [%] | growth at 10 µM (SNB-75) [%] | growth at 10 µM (KM12) [%] | growth at 10 µM (HCT-116) [%] | growth at 10 µM (HCC 2998) [%] | other results
1 | C[C@H]1NC(c2ccc(Br)cc2)=Nc2nc3ccccn3c2C1=O | 26 | 102 | 86.5 | 74 | 108 | 83.8 | 94.6 | 94.8 | 87.6 | 95.7 | 98.2 | 111 | 84 | 94.2 | 97.5 | 81.8 | 89.3 | 102 | 90.2 | 112 | growth at 10 µM (COLO 205): 106%; growth at 10 µM (NCI-H522): 79.2%; growth at 10 µM (NCI-H460): 101%; growth at 10 µM (NCI-H23): 90.7%; growth at 10 µM (HOP-62): 69.8%; growth at 10 µM (A549): 99.6%; growth at 10 µM (SR): 77.7%; growth at 10 µM (HL-60(TB)): 91.1%
2 | COc1ccc(C2=Nc3nc4ccccn4c3C(=O)[C@H](C)N2)cc1 | 20 | 76.5 | 98.3 | 84.9 | 113 | 87.3 | 97.7 | 121 | 105 | 96.5 | 101 | 98.4 | 94.3 | 100 | 105 | 83.4 | 81.9 | 102 | 95.9 | 97.8 | growth at 10 µM (COLO 205): 97.5%; growth at 10 µM (NCI-H522): 87.4%; growth at 10 µM (NCI-H460): 105%; growth at 10 µM (NCI-H23): 93.5%; growth at 10 µM (HOP-62): 80.4%; growth at 10 µM (A549): 106%; growth at 10 µM (SR): 80.4%; growth at 10 µM (HL-60(TB)): 90.6%
3 | Cc1ccc(C2=Nc3nc4ccccn4c3C(=O)[C@H](C)N2)cc1 | 16 | 91.1 | 94.8 | 79.7 | 112 | 72.9 | 93.9 | 105 | 99.1 | 79.6 | 94 | 88.7 | 80.1 | 81.7 | 88.9 | 69.5 | 68 | 70.3 | 91.1 | 104 | growth at 10 µM (COLO 205): 80.4%; growth at 10 µM (NCI-H522): 66.5%; growth at 10 µM (NCI-H460): 94.5%; growth at 10 µM (NCI-H23): 85%; growth at 10 µM (HOP-62): 62.9%; growth at 10 µM (A549): 92.9%; growth at 10 µM (SR): 42.2%; growth at 10 µM (HL-60(TB)): 87.5%
